From ChEMBL document CHEMBL1255185, “Substituted 4-amino-1H-pyrazolo[3,4-d]pyrimidines as multi-targeted inhibitors of insulin-like growth factor-1 receptor (IGF1R) and members of ErbB-family receptor kinases” (Bioorg Med Chem Lett, 2010)

Target: Receptor tyrosine-protein kinase erbB-2 (Homo sapiens, UniProt P04626)
Assay: Inhibition of ErbB2

Sequence of Receptor tyrosine-protein kinase erbB-2 (P04626 whole entry): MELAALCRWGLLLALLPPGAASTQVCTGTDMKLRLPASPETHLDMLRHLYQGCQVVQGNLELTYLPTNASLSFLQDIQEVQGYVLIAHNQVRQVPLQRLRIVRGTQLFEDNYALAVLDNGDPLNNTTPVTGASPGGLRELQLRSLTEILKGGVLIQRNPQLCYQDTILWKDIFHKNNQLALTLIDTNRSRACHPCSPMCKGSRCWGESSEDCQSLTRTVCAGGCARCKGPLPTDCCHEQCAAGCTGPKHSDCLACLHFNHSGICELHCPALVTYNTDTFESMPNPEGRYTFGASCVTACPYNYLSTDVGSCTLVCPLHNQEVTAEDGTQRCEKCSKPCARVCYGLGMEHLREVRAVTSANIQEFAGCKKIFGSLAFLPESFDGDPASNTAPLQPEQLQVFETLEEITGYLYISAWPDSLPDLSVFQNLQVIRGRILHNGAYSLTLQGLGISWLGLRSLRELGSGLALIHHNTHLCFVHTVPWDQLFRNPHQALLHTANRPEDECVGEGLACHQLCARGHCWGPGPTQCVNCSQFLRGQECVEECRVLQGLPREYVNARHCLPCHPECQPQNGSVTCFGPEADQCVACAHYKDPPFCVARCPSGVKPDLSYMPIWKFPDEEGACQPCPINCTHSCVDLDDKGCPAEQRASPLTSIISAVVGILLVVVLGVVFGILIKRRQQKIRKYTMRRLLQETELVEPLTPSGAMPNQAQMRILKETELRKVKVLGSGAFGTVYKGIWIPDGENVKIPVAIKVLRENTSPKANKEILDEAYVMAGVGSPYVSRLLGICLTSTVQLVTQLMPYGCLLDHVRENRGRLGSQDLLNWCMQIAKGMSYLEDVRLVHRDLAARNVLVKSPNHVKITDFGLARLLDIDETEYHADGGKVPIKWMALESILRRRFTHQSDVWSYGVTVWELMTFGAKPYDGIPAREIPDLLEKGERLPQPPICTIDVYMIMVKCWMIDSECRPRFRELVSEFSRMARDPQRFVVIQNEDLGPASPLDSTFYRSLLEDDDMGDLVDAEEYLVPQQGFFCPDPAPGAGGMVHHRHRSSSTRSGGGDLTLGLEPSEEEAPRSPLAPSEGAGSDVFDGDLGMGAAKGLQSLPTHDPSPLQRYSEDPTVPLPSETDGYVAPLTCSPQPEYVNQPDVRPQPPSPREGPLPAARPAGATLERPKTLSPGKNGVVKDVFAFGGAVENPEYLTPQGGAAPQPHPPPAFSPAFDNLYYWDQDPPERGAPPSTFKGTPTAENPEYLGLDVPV

IC50 [nM]	Structure (SMILES)
334	Nc1ncnc2c1c(-c1ccc(Nc3nc4cccc(Cl)c4o3)cc1)nn2[C@H]1CC[C@H](N2CCOCC2)CC1
15.1	CC(C)N1CCC(N2CCC(n3nc(-c4ccc(Nc5nc6cccc(Cl)c6o5)cc4)c4c(N)ncnc43)CC2)CC1
62	CC(C)N1CCN([C@H]2CC[C@@H](n3nc(-c4ccc(Nc5nc6cccc(Cl)c6o5)cc4)c4c(N)ncnc43)CC2)CC1

Continued, compound first:

Structure (SMILES)	IC50 [nM]
Cc1cc(Nc2nc3cccc(Cl)c3o2)ccc1-c1nn([C@H]2CC[C@H](N3CCN(C)CC3)CC2)c2ncnc(N)c12	478
Cc1cc(Br)c2oc(Nc3ccc(-c4cn([C@H]5CC[C@@H](N6CCN(C)CC6)CC5)c5ncnc(N)c45)cc3F)nc2c1	> 62500
CN1CCN([C@H]2CC[C@H](n3nc(-c4ccc(Nc5nc6cccc(Cl)c6o5)cc4Cl)c4c(N)ncnc43)CC2)CC1	15.4
CN1CCN([C@H]2CC[C@@H](n3nc(-c4ccc(Nc5nc6cccc(Cl)c6o5)c(F)c4)c4c(N)ncnc43)CC2)CC1	1350

Target: Epidermal growth factor receptor (Homo sapiens, UniProt P04626+P00533+Q15303+P21860)
Assay: Inhibition of EGFR L858 mutant
Format: protein assay
Method in brief: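 Kinase inhibition was measured in a homogeneous time-resolved fluorescence assay. The EGFR enzyme construct carries the L858R activating mutation.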

IC50 [nM]	Structure (SMILES)
2810	CN1CCN([C@H]2CC[C@@H](n3nc(-c4ccc(Nc5nc6cccc(C#N)c6o5)cc4)c4c(N)ncnc43)CC2)CC1
1020	Nc1ncnc2c1c(-c1ccc(Nc3nc4cccc(Cl)c4o3)cc1)nn2[C@H]1CC[C@H](N2CCOCC2)CC1
97	CC(C)N1CCC(N2CCC(n3nc(-c4ccc(Nc5nc6cccc(Cl)c6o5)cc4)c4c(N)ncnc43)CC2)CC1
322	CC(C)N1CCN([C@H]2CC[C@@H](n3nc(-c4ccc(Nc5nc6cccc(Cl)c6o5)cc4)c4c(N)ncnc43)CC2)CC1

The remaining lines, values behind:

Structure (SMILES)	IC50 [nM]
CN1CCN([C@H]2CC[C@@H](n3nc(-c4ccc(Nc5nc6ccccc6o5)cc4)c4c(N)ncnc43)CC2)CC1	1660
CN1CCN([C@H]2CC[C@@H](n3nc(-c4ccc(Nc5nc6cc(Cl)cc(Cl)c6o5)cc4)c4c(N)ncnc43)CC2)CC1	639
CN1CCN([C@H]2CC[C@@H](n3nc(-c4ccc(Nc5nc6cc(Cl)ccc6o5)c(F)c4)c4c(N)ncnc43)CC2)CC1	1470
Cc1cc(Nc2nc3cccc(Cl)c3o2)ccc1-c1nn([C@H]2CC[C@H](N3CCN(C)CC3)CC2)c2ncnc(N)c12	530
Cc1cc(-c2nn([C@H]3CC[C@H](N4CCN(C)CC4)CC3)c3ncnc(N)c23)ccc1Nc1nc2cccc(Cl)c2o1	156
Cc1cc(Br)c2oc(Nc3ccc(-c4cn([C@H]5CC[C@@H](N6CCN(C)CC6)CC5)c5ncnc(N)c45)cc3F)nc2c1	1450
CN1CCN([C@H]2CC[C@@H](n3nc(-c4ccc(Nc5nc6cccc(Cl)c6o5)c(F)c4)c4c(N)ncnc43)CC2)CC1	852
COC(=O)c1cccc2nc(Nc3ccc(-c4nn([C@H]5CC[C@@H](N6CCN(C)CC6)CC5)c5ncnc(N)c45)cc3)oc12	3590

Target: Insulin-like growth factor 1 receptor (Homo sapiens, UniProt P08069)
Assay: Inhibition of IGF1R

Sequence of Insulin-like growth factor 1 receptor (P08069 31-736 limits assumed): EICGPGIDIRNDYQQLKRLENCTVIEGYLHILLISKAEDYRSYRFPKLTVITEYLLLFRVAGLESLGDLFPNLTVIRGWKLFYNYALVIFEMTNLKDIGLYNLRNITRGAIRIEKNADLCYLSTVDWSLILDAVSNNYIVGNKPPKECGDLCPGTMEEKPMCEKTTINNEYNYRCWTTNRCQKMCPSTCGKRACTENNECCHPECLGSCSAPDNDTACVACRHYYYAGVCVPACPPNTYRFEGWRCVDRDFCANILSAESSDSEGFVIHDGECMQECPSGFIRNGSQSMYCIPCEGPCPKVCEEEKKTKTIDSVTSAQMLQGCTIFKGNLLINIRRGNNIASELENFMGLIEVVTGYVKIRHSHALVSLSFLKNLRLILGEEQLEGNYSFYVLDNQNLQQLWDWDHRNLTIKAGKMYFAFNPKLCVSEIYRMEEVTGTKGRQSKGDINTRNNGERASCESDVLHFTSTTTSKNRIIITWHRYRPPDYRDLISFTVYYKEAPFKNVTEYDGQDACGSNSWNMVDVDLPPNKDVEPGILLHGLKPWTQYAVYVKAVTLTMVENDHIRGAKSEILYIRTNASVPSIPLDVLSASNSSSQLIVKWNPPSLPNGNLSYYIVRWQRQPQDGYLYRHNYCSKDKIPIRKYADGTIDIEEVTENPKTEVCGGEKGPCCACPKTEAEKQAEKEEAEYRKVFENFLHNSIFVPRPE
Sequence of Insulin-like growth factor 1 receptor (P08069 741-1367 limits assumed): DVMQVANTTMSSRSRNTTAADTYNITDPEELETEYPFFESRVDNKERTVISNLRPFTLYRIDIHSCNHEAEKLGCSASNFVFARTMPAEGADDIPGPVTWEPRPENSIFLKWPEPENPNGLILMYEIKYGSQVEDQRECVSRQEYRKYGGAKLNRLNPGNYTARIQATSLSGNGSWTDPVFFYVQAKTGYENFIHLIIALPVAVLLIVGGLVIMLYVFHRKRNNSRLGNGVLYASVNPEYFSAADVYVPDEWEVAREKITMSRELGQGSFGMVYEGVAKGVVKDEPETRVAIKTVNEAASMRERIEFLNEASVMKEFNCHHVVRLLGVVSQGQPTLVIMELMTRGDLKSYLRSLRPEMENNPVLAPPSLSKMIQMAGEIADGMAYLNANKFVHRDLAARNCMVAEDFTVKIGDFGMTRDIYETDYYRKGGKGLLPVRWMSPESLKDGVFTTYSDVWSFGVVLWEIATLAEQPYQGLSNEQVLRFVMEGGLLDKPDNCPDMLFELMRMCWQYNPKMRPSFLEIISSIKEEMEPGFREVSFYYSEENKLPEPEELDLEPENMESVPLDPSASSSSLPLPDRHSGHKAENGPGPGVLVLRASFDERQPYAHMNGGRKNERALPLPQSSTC

IC50 [nM]	Structure (SMILES)
113	CN1CCN([C@H]2CC[C@@H](n3nc(-c4ccc(Nc5nc6cccc(C#N)c6o5)cc4)c4c(N)ncnc43)CC2)CC1
42	Nc1ncnc2c1c(-c1ccc(Nc3nc4cccc(Cl)c4o3)cc1)nn2[C@H]1CC[C@H](N2CCOCC2)CC1
115	CC(C)N1CCC(N2CCC(n3nc(-c4ccc(Nc5nc6cccc(Cl)c6o5)cc4)c4c(N)ncnc43)CC2)CC1
174	CC(C)N1CCN([C@H]2CC[C@@H](n3nc(-c4ccc(Nc5nc6cccc(Cl)c6o5)cc4)c4c(N)ncnc43)CC2)CC1

The next lines start with the compound.

Structure (SMILES)	IC50 [nM]
CN1CCN([C@H]2CC[C@@H](n3nc(-c4ccc(Nc5nc6ccccc6o5)cc4)c4c(N)ncnc43)CC2)CC1	810
CN1CCN([C@H]2CC[C@@H](n3nc(-c4ccc(Nc5nc6cc(Cl)cc(Cl)c6o5)cc4)c4c(N)ncnc43)CC2)CC1	584
CN1CCN([C@H]2CC[C@@H](n3nc(-c4ccc(Nc5nc6cc(Cl)ccc6o5)c(F)c4)c4c(N)ncnc43)CC2)CC1	415
Cc1cc(Nc2nc3cccc(Cl)c3o2)ccc1-c1nn([C@H]2CC[C@H](N3CCN(C)CC3)CC2)c2ncnc(N)c12	22
Cc1cc(-c2nn([C@H]3CC[C@H](N4CCN(C)CC4)CC3)c3ncnc(N)c23)ccc1Nc1nc2cccc(Cl)c2o1	196
Cc1cc(Br)c2oc(Nc3ccc(-c4cn([C@H]5CC[C@@H](N6CCN(C)CC6)CC5)c5ncnc(N)c45)cc3F)nc2c1	94
CN1CCN([C@H]2CC[C@H](n3nc(-c4ccc(Nc5nc6cccc(Cl)c6o5)cc4Cl)c4c(N)ncnc43)CC2)CC1	4.1
CN1CCN([C@H]2CC[C@@H](n3nc(-c4ccc(Nc5nc6cccc(Cl)c6o5)c(F)c4)c4c(N)ncnc43)CC2)CC1	72
COC(=O)c1cccc2nc(Nc3ccc(-c4nn([C@H]5CC[C@@H](N6CCN(C)CC6)CC5)c5ncnc(N)c45)cc3)oc12	179
